According to paper PMC2922024 (Neuroscience letters, 2010):
Positions of bridges follow the written chain, without caps; N, C: chain ends. Residues, ends and D or L forms follow the SMILES beside them.

B1: nerve growth factor (protein, UniProt P01139 122-241, looked up)
Beta-nerve growth factor: SSTHPVFHMGEFSVCDSVSVWVGDKTTATDIKGKEVTVLAEVNINNSVFRQYFFETKCRASNPVESGCRGIDSKHWNSYCTTTHTFVKALTTDEKQAAWRFIRIDTACVCVLSRKATRRG
modifications: Beta-nerve growth factor

Columns and labels:
[1] = Free GsMTx4 in media with or without serum; assay type: in vitro ADME
[2] = test system: PC12 cells; test: Neurite outgrowth from PC12 cells; assay type: cell-based, rat; conditions: NGF 50 ng/ml alone, 48 h
In short: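 Rat PC12 cells were grown in high-glucose DMEM with 10% FBS, penicillin/streptomycin and 10 mM Hepes at 37 °C in 5% CO2. They were seeded at 4 × 10^4 per well, adhered overnight, then left untreated or given NGF (50 ng/ml final) for 48 h. Phase-contrast images were scored blinded: three random fields per well, at least 4 wells, fields of more than 10 cells, at least 250 cells per experiment. The percentage was calculated per image, and the longest neurite per bearing cell was averaged. Groups were compared by one-way ANOVA with Tukey–Kramer.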

Molecule	free concentration ([1]; culture media with 10% serum, mean (total) concentration 100 μM GsMTx4)	free drug concentration in media as share of the total ([1]; media with 10% serum)	length of the longest neurite per NBC ([2]; untreated approximately 10 μm)	percentage of neurite bearing cells ([2]; untreated ~1%)
CC(C)C[C@@H]1NC(=O)[C@@H](NC(=O)CN)CSSC[C@@H]2NC(=O)[C@@H]3CSSC[C@@H](C(=O)N[C@@H](CC(N)=O)C(=O)N[C@@H](Cc4ccccc4)C(=O)N[C@@H](CO)C(=O)N[C@@H](Cc4ccccc4)C(N)=O)NC(=O)[C@H](CC(C)C)NC(=O)[C@H](CCCCN)NC(=O)[C@H](Cc4ccccc4)NC(=O)[C@H](CC(C)C)NC(=O)[C@H](CCCCN)NC(=O)[C@H](CO)NC(=O)[C@H](CSSC[C@H](NC(=O)[C@H](CCCCN)NC(=O)[C@H](Cc4c[nH]c5ccccc45)NC(=O)[C@H](Cc4c[nH]c5ccccc45)NC(=O)[C@H](Cc4ccccc4)NC(=O)[C@H](CCC(=O)O)NC1=O)C(=O)N[C@@H](CC(N)=O)C(=O)N1CCC[C@H]1C(=O)N[C@@H](CC(N)=O)C(=O)N[C@@H](CC(=O)O)C(=O)N[C@@H](CC(=O)O)C(=O)N[C@@H](CCCCN)C(=O)N3)NC(=O)[C@H](CCCCN)NC(=O)[C@H](CC(C)C)NC(=O)[C@H](CCCCN)NC(=O)[C@@H]1CCCN1C(=O)[C@H](CCCNC(=N)N)NC2=O [GsMTx4] (H-GCLEFWWKCNPNDDKCCRPKLKCSKLFKLCNFSF-NH2; disulfide 2-17, 9-23, 16-30)	~ 5 μM	about 5%		
B1			~ 20 μm	~ 20%
